Insulin prom act = activators of insulin promoter-driven GFP, primary screen, imaging, TRM-6 cells (human fetal islet line), eGFP reporter, cell count. plate-scaled: unstimulated 0, stimulated control 100. activation, % at 2 µM. 0.81% of 130,000 active;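 active = activation at 2 µM above a set limit, confirmed on inspection of the cell images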;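 also: share of cells whose green reporter signal exceeds an intensity cutoff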
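Material: TRM-6 insulin promoter–eGFP reporter cells. Buffer or medium: Low-glucose (5.5 mM) medium with tamoxifen. Probe or stimulus: tamoxifen at 0.75 µM added at seeding for reporter induction. Times: tamoxifen pre-incubation 15 h overnight, then compound exposure 48 h at 37 °C. Detection: high-content imaging of fixed cells with Hoechst nuclear stain.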
* hit, by the source's call. Many of the other results were omitted from the sample, so hits are more common in it than they were.

SMILES | Insulin prom act
O=C(CCc1ccc(Oc2cc([N+](=O)[O-])cc([N+](=O)[O-])c2)cc1)NC1CCCC1 | 3
CC1=C(C(=O)OCc2ccccc2)C(c2cccnc2)n2nnnc2N1 (centres undefined) | -3
Cc1cc2c3c(c1C)C1(C(=O)N3C(C)(C)CC2C)C(C#N)=C(N)OC2=C1C(=O)CC(C)(C)C2 (centres undefined) | 5
Cc1ccc2nc(/C(C#N)=C\c3cc(C)n(-c4cccc([N+](=O)[O-])c4)c3C)[nH]c2c1 | 0
O=C(NCc1cccc(C(F)(F)F)c1)c1cccc(S(=O)(=O)NCc2ccccc2)c1 | 3
COc1ccc(CCNC(=O)C2CCCN(c3nn4c(=O)cc(C)nc4s3)C2)cc1OC (centres undefined) | 3
CN(CC(=O)N1CCN(c2ccc(F)cc2)CC1)S(=O)(=O)c1ccc(F)cc1 | 79*
CC(C)C(=O)Nc1cccc(S(=O)(=O)c2cccc(NC(=O)C(C)C)c2)c1 | 488*
O=C(NCc1ccccc1)c1ccco1 | -10
CCOc1ccccc1CNC(=O)c1c([N+](=O)[O-])c(C)nn1C | -8
N#C/C(=C\Nc1ccccc1SC(F)(F)F)c1nc(-c2ccccc2)cs1 | 4
O=C(CSCc1ccccc1)N1CCN(c2ccc(F)cc2)CC1 | -4
CC(C)(C)Nc1nc(Oc2ccc(=O)[nH]n2)nc(N2CCOCC2)n1 | 8
COc1ccc(OCCN2C(=O)c3ccccc3C2=O)cc1 | 108
c1ccc(Oc2ccc(-c3ccnc4nc(N5CCOCC5)nn34)cc2)cc1 | -3
COc1ccc(C(=O)n2nc(C)cc2Nc2ccccc2)cc1 | 6
Cc1ncc([N+](=O)[O-])n1CCOC(=O)NC(NCc1ccccc1)C(Cl)(Cl)Cl (centres undefined) | 133*
O=C(Nn1cnnc1)c1cccc(S(=O)(=O)N2CCOCC2)c1 | 7
O=C1c2cccc3c(N4CCCCC4)ccc(c23)C(=O)N1c1ccc(Cl)cn1 | -5
CCOC(=O)CNC(=S)N(Cc1ccccc1)Cc1cccnc1 | 7
CC(C)OC(=O)CCNc1n[nH]c(=O)[nH]c1=O | 543*
CC(C)(C)c1ccc(-c2n[nH]c(=S)n2CCCN2CCOCC2)cc1 | 5
Cc1cccc(CSCCNC(=O)c2ccc(CN3CCOCC3)cc2)c1 | -71
CCOC(=O)C(NC(=O)c1ccccc1)(OCc1ccc(F)cc1)C(F)(F)F (centres undefined) | 6
Cn1c(SC2CCCCC2=O)nnc1-c1ccncc1 (centres undefined) | -5
SMILES | Insulin prom act
COc1cccc(C2C(C(N)=O)=C(C)Nc3nc(-c4ccccc4Cl)nn32)c1 (centres undefined) | 138
COc1cccc(NC(=O)CN(c2cccc(F)c2)S(C)(=O)=O)c1 | 444*
COc1ccc(-[n+]2c(C)cc(/C=C3\Sc4ccccc4N3C)cc2C)cc1 | 400*
CCCCOc1ccccc1C1C(C(N)=O)=C(C)Nc2nnnn21 (centres undefined) | 493*
Oc1ccc(-c2csc(-c3ccccc3)n2)cc1O | 7
Cc1ccc(S(=O)(=O)Nc2cc(Cl)c(O)cc2C)cc1 | 9
CCOc1ccc2nc(NC(=O)c3ccoc3C)sc2c1 | 8
Cc1ccc(/C=C/C(=O)c2ccc(C)cc2)cc1 | 367
Cc1cc(C)c(S(=O)(=O)Nc2ccc[nH]c2=O)c(C)c1 | 0
COCc1cc(C)nc(N2CCc3ccccc32)c1C#N | 0
CCCS(=O)(=O)c1c(S(=O)(=O)CCC)c2cnccn2c1C(=O)c1ccc(Cl)cc1 | 8
COc1ccc(CCNC(=O)C2CCN(S(=O)(=O)c3c(C)noc3C)CC2)cc1OC | -66
O=C(c1ccccc1Sc1ccc([N+](=O)[O-])cc1)N1CCCCC1 | -7
COC(=O)Nc1nn(-c2ccc(OC)cc2)c(=O)c(C#N)c1C | 287*
COc1ccc2cc(C(C)c3nc4ccccc4c(=O)n3N)ccc2c1 (centres undefined) | 0
O=C(Nc1c2c(nc3ccccc13)CCCC2)c1ccccc1F | -64
CC1=CC(C)(C)N2C(=O)C3(N=C(N)NC(Nc4ccccc4)=N3)c3cc(C)cc1c32 (centres undefined) | 481*
Cc1cc(=O)n2[nH]c(C(=O)O)nc2n1 | 77*
COc1ccc(C(=O)O/N=C(\N)c2ccncc2)cc1OC | -7
COc1ccc(N(CC(=O)Nc2nccs2)S(=O)(=O)c2c(C)[nH]c(=O)[nH]c2=O)cc1 | -79
Cc1cc(C)cc(NC(=S)N2CCN(CCO)CC2)c1 | 7
O=C(COc1ccc(Br)cc1)N/N=C1\SCC(=O)N1c1ccc(F)cc1 | -93
COc1ccccc1N(CC(=O)Nc1cc(C)on1)S(=O)(=O)c1ccc(Cl)cc1 | -3
Cc1ccc(S(=O)(=O)Nc2ccccc2C(=O)Nc2nc(-c3ccc(F)cc3)cs2)cc1 | -5
O=C(NCCCn1ccnc1)c1ccc(Cl)c(S(=O)(=O)N2CCOCC2)c1 | 0
SMILES | Insulin prom act
O=S(=O)(NCc1cccnc1)c1ccc2c(c1)OCCO2 | 469*
CCCCSc1n[nH]c(N)n1 | 7
COc1ccc(C(=O)c2sc3nc(-c4ccccc4)ccc3c2N)cc1 | 207*
COc1cccc2c1C(=O)c1c(O)c3c(c(O)c1C2=O)C[C@@](O)(C(C)=O)C[C@@H]3O[C@H]1C[C@H](N)[C@H](O)[C@H](C)O1 | 354*
CCCCCCCCCCn1cc(C(C)=O)c(=O)[nH]c1=O | 3
CCC(=O)Nc1cc(C(=O)OC(C(=O)c2ccc(C)c(C)c2)c2ccccc2)ccc1C (centres undefined) | -6
CCOC(=O)C1C(=O)NC(SCC(N)=O)=C(C#N)C1c1ccccc1OCC (centres undefined) | -9
CCOC(=O)c1c(NC(=O)C2CCN(S(=O)(=O)c3cccs3)CC2)sc(C)c1C | 454*
CCCc1nc2ccccc2n2cc3c(=O)n(C)c(=O)n(C)c3c12 | -76
Cn1cc(Cl)c(C(=O)NNC(=S)NC2CCCCC2)n1 | 492*
CCOC(=O)c1cccc(NC(=O)c2cccnc2)c1 | 9
C=CCn1c(N)cc(=O)nc1SCC(=O)NC(C)c1ccccc1 (centres undefined) | 131
O=S(=O)(Nc1ncn[nH]1)c1ccc(Cl)cc1 | 0
O=C(N=C1SCC(=O)N1c1ccccc1)c1ccco1 | 7
Cc1ccc(NC(=O)CNC2CCS(=O)(=O)C2)cc1C (centres undefined) | -3
COc1ccccc1COC(=O)Nc1c(C)nn(C)c1Cl | 113
Cc1ccc(C(=O)OCC2OC3OC(C)(C)OC3C2O)cc1 (centres undefined) | 10
Cn1c(N)c(C(=O)COC(=O)c2ccc(Cl)nc2)c(=O)n(C)c1=O | -7
COc1ccc(OCC(=O)N2CCN(S(=O)(=O)c3ccccc3[N+](=O)[O-])CC2)cc1 | 135
COc1ccc(C(=O)Nn2c(SCC(=O)c3ccc(Cl)cc3)nc3ccccc3c2=O)cc1 | -83
COc1cc(/C=C(\C#N)c2ccccn2)ccc1OCC(=O)Nc1ccc(Br)cc1 | 7
COc1cccc(-c2nnc(NC(=O)c3ccc(Cl)s3)o2)c1 | 149
CC(=O)C1=C(c2ccccc2)OC(N)=C(C#N)C1c1ccc(O)cc1 (centres undefined) | -9
CCC1=NN(C(=O)c2cccnc2)C(O)(C(F)(F)F)C1 (centres undefined) | -7
O=C(O)c1cn(-c2ccccc2)c(=O)c2ccccc12 | -70
SMILES | Insulin prom act
CC[n+]1c(/C=C/Nc2ccccc2)oc2ccccc21 | 138*
CCN(CC)C(=O)c1cnn(-c2ccccc2)c1NC(=O)c1ccccc1F | 5
Cc1occc1C(=O)N1CCN(Cc2ccccc2)CC1 | 0
Cc1cc(NC(=O)CN2CCOCC2)n(-c2nc3ccccc3s2)n1 | -6
COc1ccc(C(=O)NNC2=NCCCCC2)cc1 | 0
Cc1cccc(N(C)c2cc(C)nc3nc(C)nn23)c1 | 50
CCN1/C(=C/c2ccc3cc(C)ccc3[n+]2CC)Sc2ccccc21 | 170
CCC1C(=O)N(C)CCc2ccccc21 (centres undefined) | 0
